System: MS2 coat protein
Experiment: apparent Kd, MS2 coat protein; higher = weaker binding; RNA-MaP array; FMN 200 µM where present
Procedure, shortened: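 Stalled E. coli RNA polymerase transcribed the designs on Illumina sequencing-chip clusters. SNAP-549-labelled MS2 coat protein was titrated from 0.7 or 1.5 nM, doubling to 3 µM, without and then with constant ligand, in 100 mM Tris-HCl pH 7.5, 80 mM KCl, 4 mM MgCl2, BSA, DTT, yeast tRNA and Tween-20. Per-cluster binding curves were fitted to green signal normalised to red-channel RNA signal and control-cluster median Fmax. The apparent Kd is the median of the filtered fits.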

[1] = designed as: OFF switch for flavin mononucleotide, no ligand
[2] = ligand present: flavin mononucleotide, designed as: OFF switch for flavin mononucleotide
[3] = designed as: ON switch for flavin mononucleotide, no ligand
[4] = ligand present: flavin mononucleotide, designed as: ON switch for flavin mononucleotide

Sequence	apparent Kd [1] [nM]	apparent Kd [2] [nM]	apparent Kd [3] [nM]	apparent Kd [4] [nM]
GUCAGGAAUGUAGGAUAUCGUCAGGAUAACUGGCGAGAAGGACAUGAGGAUCACCCAUGUAAAAUGAAAGAUAAUAAACCUGGC	19.3	31.1	–	–
UGUCGGAGCAGAGGAUAUACAUGAGGAUCACCCAUGUAAAUGAAAGAUAGCUCGAAACGAGCAAAGUAGAAGGCUGCUCCGACA	14.9	24.7	–	–
GCCCUCGCUGAGGAUAUUAUCUGGCUCGACUGAUAAGAAGGCAGUACAUGAGGAUCACCCAUGUGGUUCGUUCG	50.5	142	–	–
UUGCUACAUGAGGAUCACCCAUGUCAGGAUAUUGUGUAUACCGUGGAAGCUGUGUCGAUAAGAAGGGACUGUCU	26.6	30.5	–	–
UAAGUUUUGGUAGGAUAUACUUUAAAUUUCUCUAUCCAUACAUGAGGAUCACCCAUGUUUACAUUGUAGAAGGACCUUUAUGUU	36.8	34	–	–
CUUAUGUGAGGAUAUGUACAGAAAAAAAAGGGUGUAACUGUACAGAAGGCACAUGAGGAUCACCCAUGUGCAUU	60.8	50.4	–	–
GGGUAGAUCCGAGGAUAUACAAUCCGGAAACGGUACAUGAGGAUCACCCAUGUAGAAGGCGGAUCUACAGGUACUAAAGUAGGG	16	14.2	–	–
ACGCUUUGGGAGAAGGUACUUUAAAAUUUUUCCACAUGAGGAUCACCCAUGUAAGGAUAUCCCAUCGUUAAAUAUUCUACAGCA	8.98	7.26	–	–
AAUUGACACGUAGGAUAUCGAUCUAUAUUAACUCGAGAAGGACGUACAUGAGGAUCACCCAUGUUUAAUGGAGUAGAUAAGUUG	102	289	–	–
ACGGCUAACCCAGUUUGAAUCUCAAGAAGGGUACACUGGGCAAGGUACAUGAGGAUCACCCAUGUACAGGAUAUUGAGAUGAGA	48.4	74	–	–
AAAGCUGAAGGAUAUACUUGGAAAAAAAAAAAAAAAAAAAAACAUGAGGAUCACCCAUGUAGAAGGUCAGAUAA	48.2	39.8	–	–
AAUGGCGUGAUAACGCUAAUUAAAACAUGAGGAUCACCCAUGUAGGAUAUCCUACCGAAAUGGUAGGAGAAGGACAAGCAAUGA	33.4	27.7	–	–
AAUAGUGGAGGAUAUACAUGAGGAUCACCCAUGUAGAAAGGAAGUGUAUAUAUGGCGUGUAGAAGGCCAAAUAA	36.4	34.1	–	–
CAGGUAGCUACAGGAUAUACACAGCUCAGUAAACUGAGCAAAAGAACUACAUGAGGAUCACCCAUGUAGAAGGGUAGCUGCCUG	16.8	18.8	–	–
AGGAGUAAAGGGAAUAACAUGAGGAUCACCCAUGUAUGGGAGAGAAGGCAGAUUGGAGGACGAUCUGAGGAUAUUUAAACUCUA	–	–	53.5	20.1
UGGUACAUCGGAGGAUAUCAUGUAAAUACAUGAGGAUCACCCAUGUCGAUGGAGACAUCGGAGAUUGAGAAGGCCGAUGUACCG	–	–	166	8.66
CGUAGGAUCCAGAAGGCAUGAAACAUGAGGAUCACCCAUGUGAAACACAUGAGGAUAUGGAUCCUACGAAAAGUGCGAAAGCAC	–	–	4.32	4.48
ACAUGAGGAUCACCCAUGUGGAGUGAAGAAGGUGGUUACUUAAGACUCUCCCAUGUACUUAGGACUGAGGAUAUUCUAAUAUUU	–	–	82.3	45.9

Sequence	apparent Kd [1] [nM]	apparent Kd [2] [nM]	apparent Kd [3] [nM]	apparent Kd [4] [nM]
CACGGAUGAUCAGGAUAUGCUAAAGCAGGCUGACAUGAGGAUCACCCAUGUCCCAGAAACUGUGGGCAGAAGGGAUGUAAUGUU	–	–	49.8	12.2
GAGCGGAUGUCAGGAUAUCGCCGCGUGAAAAGGCGAGAAGGGACAUGAGGAUCACCCAUGUACUCAUAGGGCCAGCUUGGGCUA	9.71	29.1	–	–
UUGAUGUCAGGAUAUGCUUAAUAUAUUUUAUUAUAAUAUAUACAUGAGGAUCACCCAUGUAGAAGGGACAUUAU	29.1	25.7	–	–
CGCAACUUUUCUCAUGUAAACAUGAGGAUCACCCAUGUAAUGAGAAGGAGGAGAAAGAGAGAAUCCUAGGAUAUCAGAGUUGCG	6.29	6.53	–	–
AGUCGGAGCAGAGGAUAUACAUGAGGAUCACCCAUGUAAAUGGAAUAAGACUGGAAACAGUCAAUGUAGAAGGCUGCUCCGACA	68.5	673	–	–
GUCAGCUCGUGAGGAUAUACAUGUGCUGGAUACAGCACUAUUGAGUUCACAUGAGGAUCACCCAUGUAGAAGGCACGAGCUGAU	15.1	28.1	–	–
GUGUUGUAUGUAGGAUAUGCAUACUGUUAGUAUGCAGAAGGACAUGAGGAUCACCCAUGUAUAUUAUUAUUAUAUAUCAUACAU	21.1	36.8	–	–
AUUGAGCUAGGAUAUACAUGAGGAUCACCCAUGUAGCAAAAUAGCUAUACAUGAUCGGGUAGAAGGAGCGCGAG	13.6	20.5	–	–
UACAUGAGGAUCACCCAUGUUUUGUCGUGUAUGGUAUUUAUCUAGGAUAUCAAUUGAGUUAUUUAUGAGAAGGAGAAUAUUAAU	41.7	44	–	–
GGAACUCAUGUAGGAUAUGCAUGGCGAAGCUACGCAGAAGGACAUGAGGAUCACCCAUGUUCUAGCGUCUGAGUACAGAUGCAA	126	178	–	–
ACGGUGGUCACAGGAUAUCCGGCCCGCGUGCCUGGAGAAGGGUGACUCAGAACCACAUGAGGAUCACCCAUGUGCCUUGCCGUA	–	–	92.1	31.9
GUGGUCAGACAUGAGGAUCACCCAUGUGGAAUAAAUAAGGUACAGGAUAUCUAAUAUAGGAUAUAAGAGAAGGGUAGGUUGGUG	–	–	75.4	78.4
UAGAAGUCAGGAUAUCCAUGGCGGCACUUGCGUGGUGGCGUGGAGAAGGGACAUGAGGAUCACCCAUGUAAAGC	48.7	37	–	–
AAUUAUUAUUGAGGAUAUCGUAUUGAAACAAUACGAGAAGGCGGUAUAAACAUGAGGAUCACCCAUGUGAGCCUGAUGCUUAUG	28.4	58.9	–	–
UUGUUGUGUGUAGGAUAUGCGUGUUAUUAUUAUGCAGAAGGACAUGAGGAUCACCCAUGUGUAUUGUUAUUAUAUAUUAUAUAU	21.4	22.5	–	–
CUAUGAGCGAUAGGAUAUACUGAGAUUGAGUGGGUAGAAGGAUCGAUAGUGUAGAAGACAUGAGGAUCACCCAUGUUAUGGGUU	–	–	726	501
AGCUACGUUUCGUAGCAGUGUCAUCGAGAAGGCCUCAUUACAUGAGGAUCACCCAUGUGAGCAUGGGAGGAUAUCGAUGAUACA	–	–	406	129
GGCGGUAAUGAGAAGGGUCACAUGAGGAUCACCCAUGUGCUCUUCGCCGUGACAGGAUAUCAUUGCCGUCAGGUUAGAUUUUUG	7.99	25.4	–	–

Source: the EternaBench riboswitch data
